GAA850 FXN act: FXN promoter activators, primary screen, cell-based, luciferase luminescence, HEK293 lucGAA850. activation, % at 6 µM. HEK293 lucGAA850 FXN promoter luciferase reporter, 24 h; percent of 10 µM SAHA response. 360,000 tested, 0.56% active. AID 540364, 2011;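 active = activation above the average of all compounds screened plus 3 SD, cutoff fixed separately per campaign, cut at about 7.5% in these data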
proCasp3 act: activators of human procaspase-3 D3A mutant, primary screen, biochemical, absorbance, PC-3 D3A mutant, single concentration; activation, % at 8.5 µM; 330,000 tested, 0.11% active; Caspase-3 (Homo sapiens), P42574; recombinant procaspase-3 D3A, Ac-DEVD-pNA absorbance 405 nm;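 active = activation above the mean of all tested compounds plus 3 SD, cut at about 21% in these data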
Target sequence (P42574 whole entry D9A/D28A/D175A): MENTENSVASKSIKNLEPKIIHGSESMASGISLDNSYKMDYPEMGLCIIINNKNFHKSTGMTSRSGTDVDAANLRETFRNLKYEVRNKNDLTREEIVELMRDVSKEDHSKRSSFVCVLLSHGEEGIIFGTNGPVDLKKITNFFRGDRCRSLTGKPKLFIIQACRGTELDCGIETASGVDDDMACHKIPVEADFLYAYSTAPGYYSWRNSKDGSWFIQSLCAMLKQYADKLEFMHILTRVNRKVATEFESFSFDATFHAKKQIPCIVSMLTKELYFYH
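assay system = Procaspase-3 D3A mutant | signal = absorbance at 405 nm, 0 and 120 min | times = 1 h preincubation plus 2 h reaction at 25 °C | repeats = single replicate | read-out = % activation between DMSO and enzyme-spiked controls | medium = Zinc-free HEPES saline buffer with Triton X-100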
procasp7 counter: procaspase-7 activators, primary screen, counter-screen for procaspase-3 activator project, biochemical, absorbance, HTS, human; 330,000 tested, 0.093% active; recombinant procaspase-7, Ac-DEVD-pNA absorbance 405 nm; D23A/D198A/D206A triple mutant, cannot self-cleave; scale: DMSO 0, 5 µM enzyme 100; activation, % at 8.5 µM;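 active = percent activation above the screen-wide mean plus 3 SD, cut at about 25% in these data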
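Assay system: Uncleavable procaspase-7 mutant enzyme / Input: 2 µM procaspase-7 mutant as dispensed / Dosing: single nominal 8.5 µM compound dose, 0.8% DMSO final / Timing: 1 h enzyme–compound preincubation and 2 h substrate reaction, both 25 °C / Detection: p-Nitroaniline absorbance at 405 nm, read at 0 and 120 min / Replication: singlicate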
GAA30 counter: GAA30 FXN promoter activators, confirmation, counter-screen for GAA850 frataxin promoter activator project, cell-based, luminescence, HEK293, lucGAA30, triplicate; shares compounds with GAA850 FXN act; HEK293 lucGAA30 FXN promoter luciferase, 24 h; DMSO = 0%, 5 µM ipriflavone = 100%; activation, % at 6 µM; 1,900 tested, 66% active;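 active = mean activation above the mean of solvent-only control wells plus 3 SD, cut at about 22% in these data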;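 note: counterscreen of GAA850 promoter hits where activity marks nonselective or luminescence artifacts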
GAA850 confirm: FXN GAA850 promoter activators in reporter cells, confirmation, cell-based, luminescence, HEK293 lucGAA850, triplicate | shares compounds with GAA850 FXN act | HEK293 lucGAA850 FXN promoter luciferase reporter, 24 h; 100% = activation by SAHA | activation, % at 6 µM | 1,900 tested, 86% active | AID 588351, 2011;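 active = mean activation above a set limit taken from the primary screen, cut at about 8% in these data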
Large screens that a line does not name were inactive (follow-up assays come after a bar, where shown); ! = a repeat was not active. An excerpt weighted towards active compounds, which were near 0.7% of everything screened.

CN(C)C(=S)SSC(=S)N(C)C	GAA850 FXN act 27.4 | GAA30 counter inactive | GAA850 confirm inactive
CC(=NCCC(c1ccccc1)c1ccccc1)c1c(O)n(C)c(=O)n(C)c1=O	none
Cc1cc(C)cc(N2C(=O)NC(=O)/C(=C\C=C\c3ccco3)C2=O)c1	GAA850 FXN act 8.9 | GAA30 counter inactive | GAA850 confirm inactive
CNC(=O)Oc1c(C)[nH]ccc1=O	none (no result: proCasp3 act, procasp7 counter)
C=CCNC(=O)c1c(N)n(Cc2ccco2)c2nc3ccccc3nc12	GAA850 FXN act 9.6 | GAA30 counter inactive | GAA850 confirm 8.6
CC(C)c1ccc(N2C(=O)NC(=O)/C(=C/C=C/c3ccco3)C2=O)cc1	GAA850 FXN act 8.7 | GAA30 counter inactive | GAA850 confirm 20.0
C=C(C)CN1CC[C@]23c4c5ccc(O)c4O[C@H]2c2[nH]c4ccccc4c2C[C@@]3(O)C1C5	none (no result: GAA850 FXN act)
CCN(CC)c1ccc(N=Cc2c(O)n(CCC3=CCCCC3)c(=O)[nH]c2=O)cc1	none
O=C(O)CCCc1ccc(N(CCCl)CCCl)cc1	none
CN1C(=O)c2ccccc2NC(=O)[C@]12O[C@@H]2c1ccccc1	GAA850 FXN act 13.1 | GAA30 counter inactive | GAA850 confirm inactive
CCC(=NC(C)c1ccccc1)c1c(O)[nH]c(=O)[nH]c1=O (stereo not given)	GAA850 FXN act 8.5 | GAA30 counter inactive | GAA850 confirm 10.1
COP(=S)(OC)c1c(C)nn(CCC#N)c1NC(=O)c1ccc(Cl)cc1	none
COCCNC(=O)c1c(N)n(Cc2ccco2)c2nc3ccccc3nc12	none
COc1cc(C2(C#N)CCN(C)CC2)cc(OC)c1OC	none (no result: proCasp3 act, procasp7 counter)
COc1ccc(CNCCc2c(C)[nH]c3ccc(OC(F)(F)F)cc23)c(OC)c1	none
O=c1cccc2n1CC1CC2CN(Cc2c(Cl)cccc2Cl)C1 (stereo not given)	none
CC1CC2(C)C(CCC3C2CCC2(C)C(OP(=O)(N4CC4)N4CC4)CCC32)CC1=O (stereo not given)	none (no result: proCasp3 act, procasp7 counter)
COC(=O)C1=C(c2ccc(C(C)=O)cc2)C[C@@H]2CC[C@H]1N2C(=O)NC(C)C	none
CCN1C(=O)C(=Cc2cc(C)n(C3CC3)c2C)C(=O)N(CC)C1=S	none
CN(C)[C@@H]1C(=O)C(C(N)=O)=C(O)[C@@]2(O)C(=O)C3=C(O)c4c(O)ccc(Cl)c4[C@@](C)(O)C3C[C@@H]12 (stereo not given in full)	GAA850 FXN act 13.7 (no result: proCasp3 act, procasp7 counter) | GAA30 counter inactive | GAA850 confirm inactive
O=c1cccc2n1CC1CC2CN(c2nc(N3CCCCC3)nc(N3CCCCC3)n2)C1 (stereo not given)	GAA850 FXN act 11.1 | GAA30 counter 32.4 | GAA850 confirm 12.3
CN(C)c1ccc(N=Cc2c(O)n(CCC3=CCCCC3)c(=O)[nH]c2=O)cc1	GAA850 FXN act 24.6 | GAA30 counter inactive | GAA850 confirm inactive
CCc1ccc(N2C(=O)NC(=O)/C(=C\C=C\c3ccco3)C2=O)cc1	none
COc1ccc(/C=C/C(=O)c2c(O)n(CCC3=CCCCC3)c(=O)[nH]c2=O)cc1OC	none
O=C(N/N=C/C1C(=O)NC(=S)N(c2ccccc2)C1=O)c1cc(Br)c(O)c(Br)c1 (stereo not given)	none
O=c1[nH]cnc2nc(-c3ccc(N(CCCl)CCCl)cc3)[nH]c12	GAA850 FXN act 9.0 (no result: proCasp3 act, procasp7 counter) | GAA30 counter 90.8 | GAA850 confirm 56.3
CC(=O)Nc1ccccc1C(=O)C(=O)Nc1cccc(C(=O)N2CCC3(CC2)OCCO3)c1	none
COc1cc2c(cc1OC)CC[N+](C)=C2	none
CN(C)[C@@H]1C(=O)C(C(N)=O)=C(O)[C@@]2(O)C(=O)C3=C(O)c4c(O)cccc4[C@@](C)(O)C3[C@H](O)C12 (stereo not given in full)	GAA850 FXN act 14.6! | GAA30 counter 28.3 | GAA850 confirm 9.1
CCC(=O)N1N=C(c2c(O)n(CCc3ccccc3)c(=O)[nH]c2=O)CC1c1ccc(OC)c(OC)c1 (stereo not given)	none
CCN1C(=O)C(=Cc2ccc(C)s2)C(=O)N(CC)C1=S	GAA850 FXN act 9.0 | GAA30 counter 79.4 | GAA850 confirm 45.3
Cc1ccc(N2C(=O)NC(=O)/C(=C/C=C/c3ccco3)C2=O)cc1	none
CC(C)(O)[C@@H]1[C@H]2OC(=O)[C@@H]1[C@]1(O)C[C@H]3O[C@]34C(=O)O[C@H]2[C@]14C (tested in a mixture with another compound)	none (no result: GAA850 FXN act)
CCCC1(CCC)C(=O)NC(=Nc2ccc(C)cc2)NC1=O	none (no result: GAA850 FXN act)
CCC(=NCCC(c1ccccc1)c1ccccc1)c1c(O)[nH]c(=O)[nH]c1=O	none
Cc1nc2c(c(=O)[nH]1)C(c1ccc([N+](=O)[O-])cc1)c1c(c3ccccc3oc1=O)O2 (stereo not given)	none (no result: GAA850 FXN act)
CC(=O)c1cn(CCCOc2ccccc2)c2ccccc12	none
O=c1oc2ccccc2c(O)c1[C@H]1c2ccc(O)cc2Oc2c1c(=O)oc1ccccc21	none

Screening data from PubChem.
